Test results taken from the array DNA melting data of Ke et al. (doi:10.1101/2024.01.08.574731).

Tests used:
[1] = melting temperature; fluorescence melt of hairpins on a sequencing array, two-state fit, raised by 9.35 °C to match UV melts; conditions: sodium 0.088 M
In short: (§1)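 Bootstrapped two-state fits yielded melting temperature and folding enthalpy for library hairpins. Cy3 fluorescence, with annealed Cy3 and quencher oligos, was imaged on a sequenced MiSeq flow cell in 50 mM Na-HEPES pH 8.0, 25 mM NaCl in 2.5 °C steps up to 60 °C, and normalised to pre-quench Cy3 and to control constructs. Four replicates were combined by inverse variance, and fitted temperatures were raised by 9.35 °C to match UV melts.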

[2] = folding enthalpy; higher = less favourable; fluorescence melt of hairpins on a sequencing array, two-state fit; conditions: sodium 0.088 M
In short: as §1

Sequence	Tm [1] [°C]	folding enthalpy [2] [kcal/mol]
GGCACCGGAAACAGTGCC (((((.(....).)))))	53.9	-30.9
GCACTGCGAAAGCATGGC ((..(((....)))..))	44.8	-17.4
GAGCGACCGAAAGGTCTC (((..(((....))))))	33.1	-10.2
GATCAGTGCCTGATC ((((((...))))))	49	-22.5
GCGTTACGACGC ((((....))))	56.8	-25.9
GGTTGGACGAAAGTCACC (((..(((....))))))	34.1	-12.2
GAGCTGCGAAAGCAACTC (((.(((....))).)))	51.2	-31.8
GGTATGGGAAACCGTACC ((((.((....)).))))	50.5	-38.5
TCGAAGAAATTCGA (((((....)))))	38.7	-11.1
GCAACAGGAAACTGCTGC (((.(((....))).)))	44.6	-30.2
GATCCGGAGACGGATC ((((((....))))))	63.6	-32.9
GTACACGAAAGTGTAC ((((((....))))))	68.3	-30.2
GCCGTCGAAAGACTGGC ((((((....))).)))	56.4	-33.4
GCGGCCTCCGC ((((...))))	61.8	-17.7
GTCAACGGAAACGTCGAC (((.(((....))).)))	44.4	-33
GTCGACGAAAGTCCAGAC ((((((....)))..)))	38.9	-16.1
GAAGAAGGAAACTCCTTC ((((.((....)).))))	30.7	-19.2
GCCGGCGGAAACGCCAGC ((.((((....)))).))	58.5	-15.4
GTTTCCGAAAGGATTAAC ((((((....)))..)))	28.6	-11.6
GCCACTACGAAAGTAGGC (((..(((....))))))	41.5	-13.1
GATCGTAGATACGATC ((((((....))))))	55.1	-32.3
GATCCAACCCTGGATC ((((((....))))))	48.3	-29
GTCCTCGAAAGAGCAGAC ((((((....)))..)))	30.1	-19.8

Sequence	Tm [1] [°C]	folding enthalpy [2] [kcal/mol]
GTTGAACGAAAGTTAAC (((.(((....))))))	30	-12.3
GCTTCGCGAAAGCCAGGC ((.(.((....)).).))	30.3	-9.39
GTGAGCGAAAGCTGCCAC ((((((....)))..)))	37.6	-8.52
GCAGTTGGAAACAACCGC ((.((((....)))).))	44.1	-23.6
GGAATCCGAAAGGATCC (((.(((....))))))	50	-19.6
GCTATCGGAAACGATAGC (((((((....)))))))	64.3	-52.4
GCGGTCGGAAACGGCTGC ((.(.((....)).).))	53.4	-36.8
GTCTGGGGAAACCTAGAC ((((.((....)).))))	47.6	-29.7
GCGCAGGGAAACCCGCAC (.((.((....)).)).)	37	-17
CGTATGCGGAAACGCACG (((..(((....))))))	40.7	-9.53
GCCATGCGAAAGCTAGGC (((..((....))..)))	62.2	-27.3
GATCTGGTTACAGATC ((((((....))))))	59.1	-40.1
GATCTAAGGTTAGATC ((((((....))))))	39.3	-31.6
GTGGCCTCGAAAGAGCAC (((..(((....))))))	37.4	-14.7
GCTTGCGAAAGCAGAAGC ((((((....)))..)))	47.2	-21.7
GATCTGCAGCAGATC ((((((...))))))	49.2	-35
GATCTGAGGCCAGATC ((((((....))))))	47.1	-35.8
GCACGGCGAAAGCCACGC ((..(((....)))..))	54.9	-19.1
GATCAAGGCGTTGATC ((((((....))))))	48.5	-35.8
GTATACGAAAGTACGTAC ((((((....)))..)))	26.7	-14
GTTACTGGAAACAGTAAC (((((((....)))))))	54.1	-60.8
GCGGAGCGAAAGCTAAGC ((..(((....)))..))	54	-12.8
GATCGTGCGCACGATC ((((((....))))))	64.6	-51.2

Sequence	Tm [1] [°C]	folding enthalpy [2] [kcal/mol]
GATCAATTACTTGATC ((((((....))))))	44	-31.4
GCTTTCGAAAGAAGGAGC ((((((....)))..)))	31.5	-17.8
GTCGTCGAAAGACGCGAC ((((((....)))..)))	55.7	-12.5
GTTATCCGAAAGGACAAC (((.(((....))).)))	39.6	-26.3
GGCCTCGGAAACGGGGTC (.((.((....)).)).)	48.6	-37.2
GCAGCTCGAAAGAGGTGC (((.(((....))).)))	67.5	-29.4
GTGCCGCGAAAGCGTCAC (((.(((....))).)))	61.7	-29.1
GTCGTGGGAAACTACGGC (.(((.(....).))).)	44.7	-25.6
GCTGTGCGAAAGCGCTGC ((.(.((....)).).))	60.1	-25.6
GATCTCGACAGAGATC ((((((....))))))	66.8	-41.9
CGTGCGGAAACGCGACG ((((((....))).)))	55.1	-23.5
GGTTGCGAAAGCAACACC ((((((....)))..)))	50	-8.28
CGCATCCGGAAACGGGCG (((..(((....))))))	46.9	-26.7
GGTGCAGGAAACCACACC ((((..(....)..))))	34.9	-21.4
GCTGAGCGAAAGCCCGGC ((.(.((....)).).))	52.2	-20.1
GTCTTAACGAAAGTTGAC (((..(((....))))))	31.9	-15.8
CGCGGACCATTCCGCG ((((((....))))))	65.3	-37.3
GGACCCTCGAAAGAGTCC (((..(((....))))))	35.9	-16.3
GCAAACGAAAGTTATGC ((((((....))).)))	38.4	-24.3
GCATTGGGAAACCAGTGC (((.(((....))).)))	50.7	-34.4
GATCAGGAGTCTGATC ((((((....))))))	48.2	-38.7
GCTCGGCGAAAGCCCTGC ((..(((....)))..))	53.4	-7.65
GCGACTCGAAAGAGCGC (((.(((....))))))	60.4	-32.7

Sequence	Tm [1] [°C]	folding enthalpy [2] [kcal/mol]
GCCTTAGGAAACTGAGGC ((((.((....)).))))	49	-41.7
GGGAACGAAAGTTGGCCC ((((((....)))..)))	32	-14.7
GTATAGGGAAACCTATAC (((((((....)))))))	50.1	-41
GGGAGTGGAAACGCTCCC (((((.(....).)))))	58	-38.9
GTCTGAGAAATCAGAC ((((((....))))))	52.4	-37.5
GGTTATCGAAAGATCACC (((.(((....))).)))	42.3	-30.4
GTTCTTACGAAAGTAAAC (((..(((....))))))	21.9	-6.21
GATCTTATATAAGATC ((((((....))))))	44.9	-34.1
GGGTTAGCGAAAGCTCCC (((..(((....))))))	41.8	-23.7
GCAGTGCGAAAGCGTTGC (((..((....))..)))	56.2	-17.7
GAAGTGGCGAAAGCCTTC (((..(((....))))))	31.4	-11.4
GAGGACGAAAGTCATCTC ((((((....)))..)))	51.8	-19.1
GCACGACGAAAGTCTTGC (((.(((....))).)))	53.7	-35.8
GGCGAGGGAAACCCCGCC ((((.((....)).))))	57.9	-46.8
GGTGGGGGAAACTCCACC (((((.(....).)))))	56.4	-45.9
CAGCGGAAACGCTG (((((....)))))	69.3	-20.8
GAGCCTGGAAACAGACTC (((.(((....))).)))	43.6	-31.9
GGCATCGAAAGATATGCC ((((((....)))..)))	47.5	-28.1
GGCTTTGGAAACAGAGCC ((((.((....)).))))	50.6	-35.3
GTAATACGAAAGTACTAC (((.(((....))).)))	31.1	-16.9
GATCCCGGTGGGATC ((((((...))))))	65.7	-29.6
GTAGCGGCGAAAGCCTAC (((..(((....))))))	29.9	-10.4
GATCGGCGAAAGCCCATC (((.(((....))).)))	36.4	-11.2
